Measured values from different studies.
Protocols differ between the studies behind these lines.

Structure (SMILES) | assay | test system | setting | endpoint | result
CCc1cc(OC)c2nccc(N3CCc4c(cc(Cn5ccnc5)cc4-c4cn(C)nc4C(F)(F)F)C3=O)c2c1 |  | male Sprague-Dawley rat, plasma | intravenous, 3 mg/kg | C0 | 1150 ng/mL
CCOC(=O)C1=C(C)N/C(=C/c2cc(C)n(-c3ccc(CN4CCCCC4)cc3)c2C)C1=O | metabolic stability | mouse, liver microsomes | 1 µM | half-life | 29 min
CCc1cc(C(=O)NC)c2nccc(N3CCc4c(cc(Cn5ccnc5)cc4-c4cn(C)nc4C(F)(F)F)C3=O)c2c1 |  | male Sprague-Dawley rat, plasma | oral, 50 mg/kg | half-life | 36 min
COc1ccc2c(=O)n(C)c(-c3ccccc3)nc2c1 |  | male Sprague-Dawley rat, brain | oral, 30 mg/kg, 2 h, single dose | concentration | 20 ng/g
COc1cc2c3c(n(CCCN4CCOCC4)c(=O)c2cc1OC)-c1cc2c(cc1C3=O)OCO2 |  | male Fischer 344 rat, plasma | intravenous, 12 mg/m², single dose | half-life | 126 min
Cc1noc(C)c1Cn1cc(N2C(=O)CN(Cc3cccc(O)c3)C2=O)cn1 |  | male Sprague-Dawley rat, plasma | oral, 10 mg/kg, 4 h | concentration | 2.72 ng/mL
CCOC(=O)C1=C(C)N/C(=C/c2cc(C)n(-c3ccc(S(=O)(=O)C(F)(F)F)cc3)c2C)C1=O | metabolic stability | mouse, liver microsomes | 1 µM | half-life | 30 min
COc1cccc(-c2n[nH]c(SCc3ccccn3)n2)c1OC |  | female Sprague-Dawley rat, plasma | intravenous, 1 mg/kg, 4.98 min, single dose | concentration | 4780 ng/mL
CCOC(=O)[C@@]12C[C@@H]1[C@@H](n1ccc3c(NC)nc(C#Cc4ccc(Cl)s4)nc31)[C@H](O)[C@@H]2O |  | male Sprague-Dawley rat, plasma | intravenous, 0.5 mg/kg, 4 h | concentration | 1.88 ng/mL
CCOC(=O)C1=C(C)N/C(=C/c2cc(C)n(-c3ccc(SC)cc3)c2C)C1=O | metabolic stability | mouse, liver microsomes | 1 µM | half-life | 26 min
Cc1noc(C)c1Cn1cc(N2C(=O)N(Cc3cccc(O)c3)C(C)(C)C2=O)cn1 |  | male Sprague-Dawley rat, plasma | oral, 100 mg/kg, 2 h, single dose | concentration | 3.8 ng/mL
CCc1cc(-c2noc(-c3cc(OC)nc(C4CCCC4)c3)n2)cc(C)c1OC[C@@H](O)CO |  | Wistar rat, plasma | oral, 0.1 mg/kg, 3 h, single dose | concentration | 6.2 ng/mL
COC(=O)[C@H](N)CSSC[C@@H](N)C(=O)OC | chemical stability | dog, plasma |  | half-life | 15.1 min
CCOC(=O)C1=C(C)N/C(=C/c2cc(C)n(-c3ccc(OC)cc3)c2C)C1=O | metabolic stability | mouse, liver microsomes | 1 µM | half-life | 32 min
Oc1c(Br)cc(Cl)c2cccnc12 |  | Sprague-Dawley rat, plasma | intravenous, 2 mg/kg | half-life | 534 min
